# Results published in publication PMC4539048 (Science translational medicine, 2015).
# What was measured:
# P. falciparum Dd2 [1] = conditions: Dd2, same 3xEC50 protocol; cited from earlier work
# [2] = tested on: Salmonella typhimurium-E. coli; experiment: 5-strain bacterial reverse mutation assay
# [3] = tested on: G6PD-deficient human red blood cells; assay type: in vivo, NOD-SCID mice; conditions: blood type A- G6PD-deficient human red blood cells
# [4] = tested on: P. falciparum NF54 liver-stage parasites; conditions: historical data using the same donor; cited from earlier work
# P. falciparum 3D7 [5] = experiment: Blood-stage phenotype and development by microscopy; assay type: cell-based; conditions: 10xEC50, 48 h
# Outline: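 Giemsa-stained smears were scored by microscopy, at least 200 cells per condition, for stage arrest and morphology. Standard antimalarials served as controls.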
# [6] = target: P. falciparum DHODH (PfDHODH) (Plasmodium falciparum, UniProt Q08210); assay type: biochemical; conditions: for IC50, P. falciparum DHODH: mean of 3 technical replicates, 95% confidence interval in parentheses
# Sequence of P. falciparum DHODH (PfDHODH) (Q08210 24-569): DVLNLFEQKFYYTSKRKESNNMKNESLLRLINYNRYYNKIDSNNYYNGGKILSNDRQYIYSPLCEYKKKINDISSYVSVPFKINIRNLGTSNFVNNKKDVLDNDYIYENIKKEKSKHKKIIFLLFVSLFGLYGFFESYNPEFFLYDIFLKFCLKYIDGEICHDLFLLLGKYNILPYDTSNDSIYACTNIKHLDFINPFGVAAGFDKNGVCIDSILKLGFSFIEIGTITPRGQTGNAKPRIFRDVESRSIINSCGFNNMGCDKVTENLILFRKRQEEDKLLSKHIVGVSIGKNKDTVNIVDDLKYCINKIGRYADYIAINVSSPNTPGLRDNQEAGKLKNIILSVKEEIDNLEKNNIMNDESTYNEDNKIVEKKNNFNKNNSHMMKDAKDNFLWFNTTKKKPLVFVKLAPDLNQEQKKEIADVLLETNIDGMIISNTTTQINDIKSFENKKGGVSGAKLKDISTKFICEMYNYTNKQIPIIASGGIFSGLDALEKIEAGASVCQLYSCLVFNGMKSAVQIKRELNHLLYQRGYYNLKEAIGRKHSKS
# human DHODH = human DHODH (Homo sapiens, UniProt Q02127); experiment: DHODH inhibition, DCIP spectrophotometric assay; assay type: biochemical; conditions: mean of 3 technical replicates, 95% confidence interval in parentheses
# Sequence of human DHODH (Q02127 whole entry): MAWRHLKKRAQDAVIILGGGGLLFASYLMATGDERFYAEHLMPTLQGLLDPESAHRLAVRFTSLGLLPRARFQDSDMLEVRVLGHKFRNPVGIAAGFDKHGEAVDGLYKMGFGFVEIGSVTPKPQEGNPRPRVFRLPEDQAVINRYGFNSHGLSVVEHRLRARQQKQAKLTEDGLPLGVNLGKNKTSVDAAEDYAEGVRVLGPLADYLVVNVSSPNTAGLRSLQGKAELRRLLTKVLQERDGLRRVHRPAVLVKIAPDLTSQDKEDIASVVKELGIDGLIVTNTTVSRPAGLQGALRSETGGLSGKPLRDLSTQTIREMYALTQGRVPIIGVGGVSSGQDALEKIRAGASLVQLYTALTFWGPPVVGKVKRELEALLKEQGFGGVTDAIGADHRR
# mouse DHODH = mouse DHODH (Mus musculus, UniProt O35435); experiment: DHODH inhibition, DCIP spectrophotometric assay; assay type: biochemical; conditions: mean of 3 technical replicates, 95% confidence interval in parentheses
# Sequence of mouse DHODH (O35435 whole entry): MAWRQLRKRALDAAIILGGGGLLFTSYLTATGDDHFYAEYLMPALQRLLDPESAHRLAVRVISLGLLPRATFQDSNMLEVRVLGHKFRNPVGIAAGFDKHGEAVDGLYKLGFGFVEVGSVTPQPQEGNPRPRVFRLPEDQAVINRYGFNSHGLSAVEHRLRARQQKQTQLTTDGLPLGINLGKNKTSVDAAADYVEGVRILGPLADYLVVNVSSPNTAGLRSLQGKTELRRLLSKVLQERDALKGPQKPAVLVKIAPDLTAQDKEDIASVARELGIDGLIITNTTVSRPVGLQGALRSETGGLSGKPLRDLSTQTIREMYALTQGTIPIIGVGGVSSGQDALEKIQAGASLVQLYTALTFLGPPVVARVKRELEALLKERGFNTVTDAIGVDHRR
# rat DHODH = rat DHODH (Rattus norvegicus, UniProt Q63707); experiment: DHODH inhibition, DCIP spectrophotometric assay; assay type: biochemical; conditions: mean of 3 technical replicates, 95% confidence interval in parentheses
# Sequence of rat DHODH (Q63707 whole entry): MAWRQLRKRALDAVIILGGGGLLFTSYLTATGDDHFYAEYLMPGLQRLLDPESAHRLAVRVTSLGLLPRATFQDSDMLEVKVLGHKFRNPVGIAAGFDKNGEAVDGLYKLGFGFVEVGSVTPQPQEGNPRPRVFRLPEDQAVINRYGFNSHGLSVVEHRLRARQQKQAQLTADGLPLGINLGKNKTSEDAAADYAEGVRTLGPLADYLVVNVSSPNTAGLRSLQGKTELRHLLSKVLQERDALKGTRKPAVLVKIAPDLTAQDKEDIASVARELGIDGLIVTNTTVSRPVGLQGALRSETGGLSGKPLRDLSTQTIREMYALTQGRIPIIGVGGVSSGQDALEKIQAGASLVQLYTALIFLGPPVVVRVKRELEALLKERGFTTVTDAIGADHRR
# dog DHODH = dog DHODH (Canis lupus familiaris, UniProt A0A8I3MWX2); experiment: DHODH inhibition, DCIP spectrophotometric assay; assay type: biochemical; conditions: mean of 3 technical replicates, 95% confidence interval in parentheses
# Sequence of dog DHODH (A0A8I3MWX2 1-406): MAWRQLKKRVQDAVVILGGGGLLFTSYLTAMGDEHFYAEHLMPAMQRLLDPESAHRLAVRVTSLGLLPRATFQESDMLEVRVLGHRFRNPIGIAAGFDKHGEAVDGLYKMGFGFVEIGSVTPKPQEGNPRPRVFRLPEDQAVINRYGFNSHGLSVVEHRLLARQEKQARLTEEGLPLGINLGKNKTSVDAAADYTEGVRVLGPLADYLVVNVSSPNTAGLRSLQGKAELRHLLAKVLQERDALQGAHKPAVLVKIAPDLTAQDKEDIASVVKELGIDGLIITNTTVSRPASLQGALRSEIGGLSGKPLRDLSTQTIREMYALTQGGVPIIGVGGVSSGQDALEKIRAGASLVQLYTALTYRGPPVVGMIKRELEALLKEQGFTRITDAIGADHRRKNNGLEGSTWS
# P. falciparum 3D7 [7] = experiment: In vitro P. falciparum 3D7 growth inhibition; assay type: cell-based; conditions: for P. falciparum 3D7 growth inhibition EC50: 0.5% Albumax-II medium, 95% confidence intervals in parenthesis
# Outline: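 SYBR-green growth assay on P. falciparum 3D7 and drug-resistant lines, including chloroquine- and pyrimethamine-resistant parasites, cultured in RPMI-1640 with 0.5% Albumax-II. At least triplicate data per concentration. EC50 from the log(inhibitor) vs response variable-slope (four-parameter) fit by nonlinear least squares, reported with 95% confidence intervals of the fit.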
# [8] = tested on: P. falciparum Dd2 and resistant clones; experiment: microbe, parasite or virus in culture; assay type: cell-based; conditions: isolates derived from Dd2 and K1
# P. vivax DHODH (PvDHODH) = P. vivax DHODH (PvDHODH) (Plasmodium vivax, UniProt A5K1N1); experiment: DHODH inhibition, DCIP spectrophotometric assay; assay type: biochemical; conditions: mean of 3 technical replicates, 95% confidence interval in parentheses
# rabbit DHODH = rabbit DHODH (Oryctolagus cuniculus, UniProt G1SWF3); experiment: DHODH inhibition, DCIP spectrophotometric assay; assay type: biochemical; conditions: mean of 3 technical replicates
# Sequence of rabbit DHODH (G1SWF3 1-395): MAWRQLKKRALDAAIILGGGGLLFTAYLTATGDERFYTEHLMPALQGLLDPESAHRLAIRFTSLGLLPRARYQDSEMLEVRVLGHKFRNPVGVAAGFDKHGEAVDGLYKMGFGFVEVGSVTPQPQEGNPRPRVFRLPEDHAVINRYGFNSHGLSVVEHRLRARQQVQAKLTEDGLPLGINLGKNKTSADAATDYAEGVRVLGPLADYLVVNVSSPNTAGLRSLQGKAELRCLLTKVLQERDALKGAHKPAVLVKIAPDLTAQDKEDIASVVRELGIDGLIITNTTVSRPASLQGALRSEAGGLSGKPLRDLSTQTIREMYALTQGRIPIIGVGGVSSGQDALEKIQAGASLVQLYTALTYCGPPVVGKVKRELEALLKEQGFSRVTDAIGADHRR
# [9] = Metabolite identification and profiling in pooled plasma; assay type: in vivo; conditions: all species, mass spectrometry peak area ratios, single dose of DSM265
# Outline: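 Pooled plasma from single-dose PK studies in mice, rabbits, monkeys and dogs was profiled by mass spectrometry. Metabolites were identified, and the main oxidative metabolite's structure was confirmed by synthesis. Each metabolite's exposure was estimated as a share of parent AUC from peak area ratios.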
# P. falciparum Dd2 [10] = assay type: cell-based
# P. falciparum HB3 = experiment: In vitro selection of resistant parasites, HB3; assay type: cell-based; conditions: HB3 strain
structure (smiles),measurement,setting,value
CCN(CC)CCCC(C)Nc1ccnc2cc(Cl)ccc12 (centres unmarked) [chloroquine],minimum inoculum for resistance (MIR),P. falciparum Dd2 [1],10^8
Nc1ccc(S(F)(F)(F)(F)F)cc1 [SF5-aniline],mutagenic activity (Ames test),[2],non-mutagenic
COc1cc(NC(C)CCCN)c2ncccc2c1 (centres unmarked) [primaquine],hemolytic toxicity,[3],substantial loss in human RBCs
same,EC50 on hepatocyte infection rate (EEF count),[4],0.20 (0.059 – 0.71) μg/mL
same,Liver-stage schizont EC50 (EEF diameter/size),[4],0.15 µg/mL
CCc1nc(N)nc(N)c1-c1ccc(Cl)cc1 [pyrimethamine],blood-stage phenotype after treatment,P. falciparum 3D7 [5],arrested as mature trophozoites
"Cc1cc(Nc2ccc(S(F)(F)(F)(F)F)c(F)c2)n2nc(C(C)(F)F)nc2n1 [DSM430, 2-(1,1-difluoroethyl)-N-(3-fluoro-4-(pentafluoro-l^6-sulfanyl)phenyl)-5-methyl-[1,2,4]triazolo[1,5-a]pyrimidin-7-amine]","IC50, P. falciparum DHODH",[6],0.010 (0.0079 – 0.014) μg/mL
same,"IC50, Human DHODH",human DHODH,3.7 (2.6 – 4.8) μg/mL
same,"IC50, Mouse DHODH",mouse DHODH,0.10 (0.082 – 0.12) μg/mL
same,"IC50, Rat DHODH",rat DHODH,0.082 (0.069 – 0.099) μg/mL
same,"IC50, Dog DHODH",dog DHODH,0.56 (0.48 – 0.65) μg/mL
same,P. falciparum 3D7 growth inhibition EC50,P. falciparum 3D7 [7],0.0002 (0.00011 – 0.00056) μg/mL
C[C@@H]1CC[C@H]2[C@@H](C)C(=O)O[C@@H]3O[C@@]4(C)CC[C@@H]1[C@]32OO4 [artemisinin],blood-stage phenotype after treatment,P. falciparum 3D7 [5],pyknotic
same,sensitivity of DSM265-resistant isolates to the drug,[8],fully sensitive
"CC(F)(F)c1nc2nc(CO)cc(Nc3ccc(S(F)(F)(F)(F)F)cc3)n2n1 [DSM450, (2-(1,1-difluoroethyl)-7-((4-(pentafluoro-l^6-sulfanyl)phenyl)amino)-[1,2,4]triazolo[1,5-a]pyrimidin-5-yl)methanol]",fold less potent than DSM265 as a PfDHODH inhibitor,[6],3 fold
same,"IC50, P. falciparum DHODH",[6],0.032 (0.026 – 0.040) μg/mL
same,"IC50, P. vivax DHODH",P. vivax DHODH (PvDHODH),0.11 (0.081 – 0.15) μg/mL
same,"IC50, Human DHODH",human DHODH,>43 µg/mL
same,"IC50, Mouse DHODH",mouse DHODH,4.5 (3.1 – 6.9) μg/mL
same,"IC50, Rat DHODH",rat DHODH,1.6 (1.2 – 2.0) μg/mL
same,"IC50, Dog DHODH",dog DHODH,25 (21 – 29) μg/mL
same,"IC50, Rabbit DHODH",rabbit DHODH,>43 µg/mL
same,fold less active than DSM265 against P. falciparum 3D7 parasites,P. falciparum 3D7 [7],43 fold
same,P. falciparum 3D7 growth inhibition EC50,P. falciparum 3D7 [7],0.079 (0.042 – 0.15) μg/mL
same,plasma metabolite exposure as share of the parent AUC,[9],4–27%
O=C1C(O)=C([C@H]2CC[C@H](c3ccc(Cl)cc3)CC2)C(=O)c2ccccc21 [atovaquone],drug concentration required to suppress emergence of resistant parasites,"P. falciparum Dd2 [10]; Dd2, inoculum 2×10^7 parasites",33 xEC50
same,EC50 increase of resistant Dd2 parasites over wild-type,P. falciparum Dd2 [10]; parasites selected with the same drug,10 fold
same,outcome of resistance selection,P. falciparum HB3,resistant HB3 parasites could be obtained
same,sensitivity of DSM265-resistant isolates to the drug,[8],fully sensitive
